Results: ChEMBL document CHEMBL5724801, “EUbOPEN Chemogenomics Library - Multiplex” (2024)
“And” between values parts separate entries of the source, which are not always exact repeats. Equal values may be shown once.

System: Fibroblast
Test: Multiplex assay against human fibroblast
Type: toxicity, cell-based
Outline: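 At seeding, live cells were stained with Hoechst33342, BioTracker Green Microtubule Cytoskeleton Dye, MitoTracker Red and Annexin V Alexa Fluor 680. After compound addition they were imaged on a CQ1 microscope at 37°C and 5% CO2, and CellPathfinder machine-learning gating sorted them into Hoechst high-intensity objects or normal cells, with normal cells further split into healthy, pyknosed or fragmented nuclei and pyknosed cells into mitotic or apoptotic. Tubulin, mitochondrial-mass and membrane-permeability phenotypes are given as per cents of cells with healthy nuclei.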

[1] = 12 h, 1 µM, compound concentration 1 uM
[2] = 12 h, 10 µM, compound concentration 10 uM
[3] = 24 h, 1 µM, compound concentration 1 uM
[4] = 24 h, 10 µM, compound concentration 10 uM
[5] = 48 h, 1 µM, compound concentration 1 uM
[6] = 48 h, 10 µM, compound concentration 10 uM

CCn1cnc2c(-c3ccc(F)c(-c4ccc(S(=O)(=O)CC)cc4OC)c3)cnnc21 [DARIGABAT]
Population Apoptotic (%) [1]: 6.38% and 17.39%
Population Fragmented Nuclei (%) [1]: 14.08% and 9%
Population Healthy Nuclei (%) [1]: 52.82% and 80.09%
Population Hoechst High Intensity Objects (%) [1]: 0%
Population Membrane Permeable-Phenotype (%) [1]: 4% and 1.78%
Population Mitochondria Different-Phenotype (%) [1]: 14.67% and 11.24%
Population Mitotic Cells (%) [1]: 93.62% and 82.61%
Population Normal (%) [1]: 100%
Population Tubulin-Different-Phenotype (%) [1]: 21.33% and 23.08%
Total Cell Count [1]: 142 and 211
Population Apoptotic (%) [2]: 12.5% and 19.64%
Population Healthy Nuclei (%) [2]: 48.7% and 72.25%
Population Hoechst High Intensity Objects (%) [2]: 0%
Population Membrane Permeable-Phenotype (%) [2]: 13.33% and 8.61%
Population Mitochondria Different-Phenotype (%) [2]: 14.67% and 16.56%
Population Mitotic Cells (%) [2]: 87.5% and 80.36%
Population Normal (%) [2]: 100%
Population Tubulin-Different-Phenotype (%) [2]: 54.67% and 72.85%
Total Cell Count [2]: 154 and 209
Population Apoptotic (%) [3]: 11.11% and 23.08%
Population Fragmented Nuclei (%) [3]: 13.37% and 6.44%
Population Healthy Nuclei (%) [3]: 60.47% and 87.13%
Population Hoechst High Intensity Objects (%) [3]: 0%
Population Membrane Permeable-Phenotype (%) [3]: 0.96% and 3.41%
Population Mitochondria Different-Phenotype (%) [3]: 9.62% and 6.82%
Population Mitotic Cells (%) [3]: 88.89% and 76.92%
Population Normal (%) [3]: 100%
Population Tubulin-Different-Phenotype (%) [3]: 19.23% and 19.89%
Total Cell Count [3]: 172 and 202
Population Apoptotic (%) [4]: 23.08% and 22.22%
Population Healthy Nuclei (%) [4]: 57.56% and 78.38%
Population Hoechst High Intensity Objects (%) [4]: 0%
Population Membrane Permeable-Phenotype (%) [4]: 11.11% and 3.45%
Population Mitochondria Different-Phenotype (%) [4]: 14.14% and 19.54%
Population Mitotic Cells (%) [4]: 76.92% and 77.78%
Population Normal (%) [4]: 100%
Population Tubulin-Different-Phenotype (%) [4]: 52.53% and 70.69%
Total Cell Count [4]: 172 and 222
Population Apoptotic (%) [5]: 28.57% and 56.25%
Population Fragmented Nuclei (%) [5]: 13.07% and 8%
Population Healthy Nuclei (%) [5]: 82.95% and 84%
Population Hoechst High Intensity Objects (%) [5]: 0%
Population Membrane Permeable-Phenotype (%) [5]: 1.37% and 1.79%
Population Mitochondria Different-Phenotype (%) [5]: 19.18% and 6.55%
Population Mitotic Cells (%) [5]: 71.43% and 43.75%
Population Normal (%) [5]: 100%
Total Cell Count [5]: 176 and 200
Population Apoptotic (%) [6]: 34.62% and 60%
Population Healthy Nuclei (%) [6]: 68.28% and 85.52%
Population Hoechst High Intensity Objects (%) [6]: 0%
Population Membrane Permeable-Phenotype (%) [6]: 4.72% and 11.64%
Population Mitochondria Different-Phenotype (%) [6]: 15.75% and 8.99%
Population Mitotic Cells (%) [6]: 65.38% and 40%
Population Normal (%) [6]: 100%
Population Tubulin-Different-Phenotype (%) [6]: 34.65% and 64.55%
Total Cell Count [6]: 186 and 221

COc1ccc(-n2c(C)c([N+](=O)[O-])c3ccc(O)cc32)cc1
Population Apoptotic (%) [1]: 18% and 14.29%
Population Fragmented Nuclei (%) [1]: 8.91% and 3.57%
Population Healthy Nuclei (%) [1]: 66.34% and 79.76%
Population Hoechst High Intensity Objects (%) [1]: 0%
Population Membrane Permeable-Phenotype (%) [1]: 5.97% and 4.48%
Population Mitochondria Different-Phenotype (%) [1]: 7.46%
Population Mitotic Cells (%) [1]: 82% and 85.71%
Population Normal (%) [1]: 100%
Population Pyknosed Nuclei (%) [1]: 24.75% and 16.67%
Population Tubulin-Different-Phenotype (%) [1]: 13.43% and 18.66%
Total Cell Count [1]: 202 and 168
Population Apoptotic (%) [2]: 17.65% and 23.08%
Population Fragmented Nuclei (%) [2]: 6.97% and 4.59%
Population Healthy Nuclei (%) [2]: 67.66% and 77.52%
Population Hoechst High Intensity Objects (%) [2]: 0%
Population Membrane Permeable-Phenotype (%) [2]: 5.15% and 4.73%
Population Mitochondria Different-Phenotype (%) [2]: 6.62% and 11.24%
Population Mitotic Cells (%) [2]: 82.35% and 76.92%
Population Normal (%) [2]: 100%
Population Pyknosed Nuclei (%) [2]: 25.37% and 17.89%
Population Tubulin-Different-Phenotype (%) [2]: 14.71% and 28.4%
Total Cell Count [2]: 201 and 218
Population Apoptotic (%) [3]: 9.52% and 17.86%
Population Fragmented Nuclei (%) [3]: 11.01% and 2.84%
Population Healthy Nuclei (%) [3]: 69.72% and 81.25%
Population Hoechst High Intensity Objects (%) [3]: 0%
Population Membrane Permeable-Phenotype (%) [3]: 4.61% and 4.2%
Population Mitochondria Different-Phenotype (%) [3]: 3.29% and 5.59%
Population Mitotic Cells (%) [3]: 90.48% and 82.14%
Population Normal (%) [3]: 100%
Population Pyknosed Nuclei (%) [3]: 19.27% and 15.91%
Population Tubulin-Different-Phenotype (%) [3]: 10.53% and 19.58%
Total Cell Count [3]: 218 and 176
Population Apoptotic (%) [4]: 15.38% and 16.67%
Population Fragmented Nuclei (%) [4]: 4.88% and 5%
Population Healthy Nuclei (%) [4]: 76.1% and 84.09%
Population Hoechst High Intensity Objects (%) [4]: 0%
Population Membrane Permeable-Phenotype (%) [4]: 3.85% and 2.7%
Population Mitochondria Different-Phenotype (%) [4]: 8.33% and 6.49%
Population Mitotic Cells (%) [4]: 84.62% and 83.33%
Population Normal (%) [4]: 100%
Population Pyknosed Nuclei (%) [4]: 19.02% and 10.91%
Population Tubulin-Different-Phenotype (%) [4]: 15.38% and 20.54%
Total Cell Count [4]: 205 and 220
Population Apoptotic (%) [5]: 26.32% and 22.22%
Population Fragmented Nuclei (%) [5]: 9.8% and 4.74%
Population Healthy Nuclei (%) [5]: 82.45% and 85.79%
Population Hoechst High Intensity Objects (%) [5]: 0%
Population Membrane Permeable-Phenotype (%) [5]: 0% and 1.84%
Population Mitochondria Different-Phenotype (%) [5]: 9.41% and 2.45%
Population Mitotic Cells (%) [5]: 73.68% and 77.78%
Population Normal (%) [5]: 100%
Population Pyknosed Nuclei (%) [5]: 7.76% and 9.47%
Total Cell Count [5]: 245 and 190
Population Apoptotic (%) [6]: 28.57% and 38.89%
Population Fragmented Nuclei (%) [6]: 7.73% and 4.61%
Population Healthy Nuclei (%) [6]: 85.51% and 78.8%
Population Hoechst High Intensity Objects (%) [6]: 0%
Population Membrane Permeable-Phenotype (%) [6]: 3.39% and 7.02%
Population Mitochondria Different-Phenotype (%) [6]: 10.17% and 5.85%
Population Mitotic Cells (%) [6]: 71.43% and 61.11%
Population Normal (%) [6]: 100%
Population Pyknosed Nuclei (%) [6]: 6.76% and 16.59%
Population Tubulin-Different-Phenotype (%) [6]: 10.17% and 28.07%
Total Cell Count [6]: 207 and 217
